Laboratory results from ChEMBL document CHEMBL1135904, “Toward an optimal joint recognition of the S1' subsites of endothelin converting enzyme-1 (ECE-1), angiotensin converting enzyme (ACE), and neutral endopeptidase (NEP)” (J Med Chem, 2002).

Columns and labels:
Neprilysin = biological target: T1, Neprilysin (Oryctolagus cuniculus, UniProt P08049); assay: Inhibition of neutral endopeptidase (NEP)
T1 sequence (P08049 whole entry): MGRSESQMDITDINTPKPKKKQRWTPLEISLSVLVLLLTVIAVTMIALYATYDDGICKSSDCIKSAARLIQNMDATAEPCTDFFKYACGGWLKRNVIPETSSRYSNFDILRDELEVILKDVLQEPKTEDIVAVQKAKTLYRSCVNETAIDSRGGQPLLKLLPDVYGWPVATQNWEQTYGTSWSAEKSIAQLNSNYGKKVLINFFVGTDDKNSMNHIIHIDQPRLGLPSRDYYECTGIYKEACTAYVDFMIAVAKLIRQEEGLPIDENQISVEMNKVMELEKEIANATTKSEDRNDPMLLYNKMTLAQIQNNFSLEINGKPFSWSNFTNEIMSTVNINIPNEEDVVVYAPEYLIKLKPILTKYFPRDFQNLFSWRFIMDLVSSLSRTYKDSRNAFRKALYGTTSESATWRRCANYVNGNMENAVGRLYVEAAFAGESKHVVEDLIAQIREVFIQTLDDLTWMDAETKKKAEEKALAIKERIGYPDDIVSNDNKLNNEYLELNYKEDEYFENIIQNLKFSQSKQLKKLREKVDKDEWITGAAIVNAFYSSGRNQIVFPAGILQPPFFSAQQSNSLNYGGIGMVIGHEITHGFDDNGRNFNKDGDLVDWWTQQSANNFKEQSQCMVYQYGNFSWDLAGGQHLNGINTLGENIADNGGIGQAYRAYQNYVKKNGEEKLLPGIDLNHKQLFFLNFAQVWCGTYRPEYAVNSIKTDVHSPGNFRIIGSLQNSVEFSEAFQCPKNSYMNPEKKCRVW
Procedure, shortened: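 NEP purified from rabbit kidney (final 250 ng/mL) preincubated 10 min at 37 °C with or without increasing inhibitor concentrations in 50 mM Tris-HCl pH 7.4. Substrate Dansyl-Gly-(p-NO2)Phe-β-Ala (DGPA; Km 37 μM) added to 50 μM final. Reaction stopped after 1 h with DMSO. Fluorescence read at ex 340/em 530 nm.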

[1] = biological target: T2, Angiotensin-converting enzyme (Rattus norvegicus, UniProt P47820); assay: Inhibition of Angiotensin I converting enzyme ACE)
T2 sequence (P47820 whole entry): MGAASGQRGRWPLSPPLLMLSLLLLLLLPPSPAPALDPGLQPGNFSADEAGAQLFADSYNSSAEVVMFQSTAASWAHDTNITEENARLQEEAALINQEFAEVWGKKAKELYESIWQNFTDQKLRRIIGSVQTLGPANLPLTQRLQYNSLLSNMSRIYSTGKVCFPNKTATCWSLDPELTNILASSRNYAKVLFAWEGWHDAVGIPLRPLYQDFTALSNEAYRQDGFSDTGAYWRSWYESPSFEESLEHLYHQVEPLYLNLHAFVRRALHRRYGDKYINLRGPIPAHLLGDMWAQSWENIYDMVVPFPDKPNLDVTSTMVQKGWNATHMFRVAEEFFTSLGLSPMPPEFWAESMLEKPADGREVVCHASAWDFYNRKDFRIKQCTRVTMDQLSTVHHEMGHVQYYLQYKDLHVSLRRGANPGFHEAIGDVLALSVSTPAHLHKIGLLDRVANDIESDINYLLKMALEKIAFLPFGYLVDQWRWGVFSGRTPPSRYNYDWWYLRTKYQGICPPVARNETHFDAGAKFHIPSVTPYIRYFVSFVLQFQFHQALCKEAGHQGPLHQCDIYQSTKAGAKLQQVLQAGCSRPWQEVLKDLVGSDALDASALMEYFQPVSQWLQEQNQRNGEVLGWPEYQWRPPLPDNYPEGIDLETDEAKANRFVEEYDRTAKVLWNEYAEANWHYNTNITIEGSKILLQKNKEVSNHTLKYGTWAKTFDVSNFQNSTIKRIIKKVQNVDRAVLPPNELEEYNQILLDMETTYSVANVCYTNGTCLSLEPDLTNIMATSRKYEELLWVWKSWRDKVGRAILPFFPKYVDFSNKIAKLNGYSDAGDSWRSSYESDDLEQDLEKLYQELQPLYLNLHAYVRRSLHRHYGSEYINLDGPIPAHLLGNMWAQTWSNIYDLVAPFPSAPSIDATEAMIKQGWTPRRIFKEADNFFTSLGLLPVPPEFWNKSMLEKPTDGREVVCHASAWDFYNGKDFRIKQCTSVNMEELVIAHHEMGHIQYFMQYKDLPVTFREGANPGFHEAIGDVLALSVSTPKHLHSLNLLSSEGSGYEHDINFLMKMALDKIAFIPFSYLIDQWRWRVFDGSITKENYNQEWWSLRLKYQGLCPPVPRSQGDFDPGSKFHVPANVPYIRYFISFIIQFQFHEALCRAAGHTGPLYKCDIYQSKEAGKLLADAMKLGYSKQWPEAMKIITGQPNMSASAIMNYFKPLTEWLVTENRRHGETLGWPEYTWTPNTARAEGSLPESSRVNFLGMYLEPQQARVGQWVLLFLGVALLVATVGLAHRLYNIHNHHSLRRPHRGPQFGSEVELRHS
Procedure, shortened: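 ACE purified from rat testis, final 0.02 pmol/100 µL, preincubated 10 min at 37 °C with or without various inhibitor concentrations in 50 mM Tris/HCl/NaCl 1% pH 7.4. Then 50 µM N-Cbz-Phe-His-Leu (Km 50 µM) added for 30 min. Stopped with 2 N NaOH and diluted with water. Released His-Leu measured fluorometrically.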

[2] = biological target: T3, Endothelin-converting enzyme 1 (Homo sapiens, UniProt P42892); assay: Inhibition of Endothelin-converting enzyme 1 (ECE)
T3 sequence (P42892 whole entry): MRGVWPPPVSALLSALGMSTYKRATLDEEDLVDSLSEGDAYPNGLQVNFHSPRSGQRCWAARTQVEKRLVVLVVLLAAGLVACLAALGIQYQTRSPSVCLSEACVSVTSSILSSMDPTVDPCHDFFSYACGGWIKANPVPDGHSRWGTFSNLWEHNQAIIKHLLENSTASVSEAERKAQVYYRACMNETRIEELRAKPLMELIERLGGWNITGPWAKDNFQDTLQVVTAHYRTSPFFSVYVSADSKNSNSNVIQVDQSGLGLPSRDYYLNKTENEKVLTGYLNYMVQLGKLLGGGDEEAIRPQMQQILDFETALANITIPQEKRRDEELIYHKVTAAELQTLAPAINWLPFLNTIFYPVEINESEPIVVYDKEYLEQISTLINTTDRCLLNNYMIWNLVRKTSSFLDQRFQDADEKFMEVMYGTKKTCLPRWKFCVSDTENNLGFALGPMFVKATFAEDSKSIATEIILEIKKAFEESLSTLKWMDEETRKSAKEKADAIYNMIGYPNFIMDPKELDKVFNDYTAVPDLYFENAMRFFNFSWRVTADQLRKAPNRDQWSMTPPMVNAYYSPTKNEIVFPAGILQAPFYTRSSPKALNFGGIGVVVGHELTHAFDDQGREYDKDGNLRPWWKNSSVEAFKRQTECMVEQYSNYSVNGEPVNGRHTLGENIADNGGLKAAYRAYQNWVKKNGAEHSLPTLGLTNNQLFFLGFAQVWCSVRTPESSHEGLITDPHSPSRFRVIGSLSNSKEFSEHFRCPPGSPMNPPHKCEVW

IC50 (Neprilysin) [µM]	IC50 [1] [µM]	IC50 [2] [µM]	SMILES
2.3			O=C(O)[C@H](Cc1ccc2c(c1)oc1ccccc12)NCP(=O)(O)O
0.004	0.175	0.62	O=C1N[C@H](C(=O)O)CCCCCCc2cccc(c2)CC1CS (stereo not given in full)
0.09			CS(=O)(=O)N[C@@H](CCCCN)C(=O)N[C@@H](Cc1ccccc1)P(=O)(O)CC1(C(=O)N[C@@H](Cc2c[nH]c3ccccc23)C(=O)O)CCCC1
